Source: ChEMBL document CHEMBL2380256, “Discovery of novel Jak2-Stat pathway inhibitors with extended residence time on target” (Bioorg Med Chem Lett, 2013)
pIC50, pKi: −log10 of the molar value. Calls of active or inactive are those of the source. The calls are words filed in the database; no cut-off is given here.

Columns and labels:
[1] = Total plasma concentration in nude mouse allografted with mouse Ba/F3 cells expressing JAK2 TEL domain at 5 mg/kg, po qd measured at 8 hrs; type: ADME, organism-based, BaF3; parameters: dose 5 mg/kg, route oral
Summary of the method: (§1)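 Female nude mice implanted intravenously with Ba/F3 TEL-JAK2 cells on day 0 and dosed orally on day 10. Total plasma drug concentration was measured at the stated times post-dose, averaged over n = 3 per dose and time point.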

[2] = Total plasma concentration in nude mouse allografted with mouse Ba/F3 cells expressing JAK2 TEL domain at 10 mg/kg, po qd measured at 8 hrs; type: ADME, organism-based, BaF3; parameters: dose 10 mg/kg, route oral; summary of the method: as §1
[3] = Total plasma concentration in nude mouse allografted with mouse Ba/F3 cells expressing JAK2 TEL domain at 5 mg/kg, po qd measured at 6 hrs; type: ADME, organism-based, BaF3; parameters: dose 5 mg/kg, route oral; summary of the method: as §1
[4] = Total plasma concentration in nude mouse allografted with mouse Ba/F3 cells expressing JAK2 TEL domain at 5 mg/kg, po qd measured at 2 hrs; type: ADME, organism-based, BaF3; parameters: dose 5 mg/kg, route oral; summary of the method: as §1
[5] = Total plasma concentration in nude mouse allografted with mouse Ba/F3 cells expressing JAK2 TEL domain at 10 mg/kg, po qd measured at 2 hrs; type: ADME, organism-based, BaF3; parameters: dose 10 mg/kg, route oral; summary of the method: as §1
[6] = Total plasma concentration in nude mouse allografted with mouse Ba/F3 cells expressing JAK2 TEL domain at 10 mg/kg, po qd measured at 6 hrs; type: ADME, organism-based, BaF3; parameters: dose 10 mg/kg, route oral; summary of the method: as §1
[7] = system: Mus musculus; assay: In vivo inhibition of JAK2 TEL domain (unknown origin) transfected in mouse Ba/F3 cells allografted in nude mouse assessed as inhibition of STAT5 phosphorylation at 5 mg/kg, po qd measured at 8 hrs relative to vehicle-treated control; type: functional; conditions: BaF3, 8 h
Summary of the method: (§2)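 Female nude mice implanted intravenously with Ba/F3 TEL-JAK2 cells on day 0 and given a single oral dose on day 10. pStat5 was measured at the stated times post-dose. % inhibition was scaled between vehicle and a control inhibitor as maximum and minimum, with n = 3 per dose and time point, reported as mean ±SD.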

[8] = system: Mus musculus; assay: In vivo inhibition of JAK2 TEL domain (unknown origin) transfected in mouse Ba/F3 cells allografted in nude mouse assessed as inhibition of STAT5 phosphorylation at 10 mg/kg, po qd measured at 8 hrs relative to vehicle-treated control; type: functional; conditions: BaF3, 8 h; summary of the method: as §2
[9] = Fraction unbound in nude mouse plasma allografted with mouse Ba/F3 cells expressing JAK2 TEL domain at 5 to 10 mg/kg, po qd after 6 hrs; type: ADME, organism-based, BaF3; parameters: dose 5-10 mg/kg, route oral
[10] = system: Mus musculus; assay: In vivo inhibition of JAK2 TEL domain (unknown origin) transfected in mouse Ba/F3 cells allografted in nude mouse assessed as inhibition of STAT5 phosphorylation at 5 mg/kg, po qd after 6 hrs; type: functional, organism-based; parameters: dose 5 mg/kg; conditions: BaF3; summary of the method: as §2
[11] = system: Mus musculus; assay: In vivo inhibition of JAK2 TEL domain (unknown origin) transfected in mouse Ba/F3 cells allografted in nude mouse assessed as inhibition of STAT5 phosphorylation at 10 mg/kg, po qd after 6 hrs relative to vehicle-treated control; type: functional; conditions: BaF3, 6 h; summary of the method: as §2
[12] = biological target: T1, Tyrosine-protein kinase JAK2 (Homo sapiens, UniProt O60674); assay: Inhibition of JAK2 TEL domain (unknown origin) transfected in mouse Ba/F3 cells; type: cell-based; conditions: baf3
Target sequence in this assay (O60674 whole entry, looked up, the tested form may be a part): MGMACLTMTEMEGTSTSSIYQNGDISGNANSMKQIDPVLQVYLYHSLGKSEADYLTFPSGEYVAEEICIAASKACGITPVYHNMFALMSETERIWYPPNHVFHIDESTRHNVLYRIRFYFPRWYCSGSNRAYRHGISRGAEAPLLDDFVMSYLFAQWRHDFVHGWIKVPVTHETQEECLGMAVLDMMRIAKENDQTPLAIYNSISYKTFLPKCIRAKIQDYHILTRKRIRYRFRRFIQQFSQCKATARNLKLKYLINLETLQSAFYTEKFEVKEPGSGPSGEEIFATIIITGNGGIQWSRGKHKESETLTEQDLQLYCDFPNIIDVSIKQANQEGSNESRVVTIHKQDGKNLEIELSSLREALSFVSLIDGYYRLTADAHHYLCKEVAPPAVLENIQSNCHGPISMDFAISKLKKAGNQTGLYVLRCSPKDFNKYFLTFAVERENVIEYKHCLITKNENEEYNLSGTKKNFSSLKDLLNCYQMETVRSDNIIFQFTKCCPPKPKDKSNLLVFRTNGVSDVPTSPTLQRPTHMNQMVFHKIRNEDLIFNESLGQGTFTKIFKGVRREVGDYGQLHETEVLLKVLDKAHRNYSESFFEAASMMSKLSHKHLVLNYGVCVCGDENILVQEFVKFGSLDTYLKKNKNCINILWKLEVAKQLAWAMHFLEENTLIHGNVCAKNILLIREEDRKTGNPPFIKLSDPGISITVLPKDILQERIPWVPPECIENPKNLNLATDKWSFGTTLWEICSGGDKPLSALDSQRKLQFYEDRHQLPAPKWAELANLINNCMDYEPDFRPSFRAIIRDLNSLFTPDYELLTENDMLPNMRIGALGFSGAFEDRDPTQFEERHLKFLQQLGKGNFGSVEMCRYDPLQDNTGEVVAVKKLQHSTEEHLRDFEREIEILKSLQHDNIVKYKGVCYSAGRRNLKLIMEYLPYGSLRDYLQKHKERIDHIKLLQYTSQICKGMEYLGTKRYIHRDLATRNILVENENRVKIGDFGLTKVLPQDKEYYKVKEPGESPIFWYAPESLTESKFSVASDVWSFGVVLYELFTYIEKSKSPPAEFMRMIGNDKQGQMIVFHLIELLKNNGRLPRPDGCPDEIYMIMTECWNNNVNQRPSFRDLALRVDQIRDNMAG

[13] = biological target: T2, Tyrosine-protein kinase JAK3 (Homo sapiens, UniProt P52333); assay: Inhibition of JAK3 TEL domain (unknown origin) transfected in mouse Ba/F3 cells; type: cell-based, BaF3
T2 sequence (P52333 whole entry): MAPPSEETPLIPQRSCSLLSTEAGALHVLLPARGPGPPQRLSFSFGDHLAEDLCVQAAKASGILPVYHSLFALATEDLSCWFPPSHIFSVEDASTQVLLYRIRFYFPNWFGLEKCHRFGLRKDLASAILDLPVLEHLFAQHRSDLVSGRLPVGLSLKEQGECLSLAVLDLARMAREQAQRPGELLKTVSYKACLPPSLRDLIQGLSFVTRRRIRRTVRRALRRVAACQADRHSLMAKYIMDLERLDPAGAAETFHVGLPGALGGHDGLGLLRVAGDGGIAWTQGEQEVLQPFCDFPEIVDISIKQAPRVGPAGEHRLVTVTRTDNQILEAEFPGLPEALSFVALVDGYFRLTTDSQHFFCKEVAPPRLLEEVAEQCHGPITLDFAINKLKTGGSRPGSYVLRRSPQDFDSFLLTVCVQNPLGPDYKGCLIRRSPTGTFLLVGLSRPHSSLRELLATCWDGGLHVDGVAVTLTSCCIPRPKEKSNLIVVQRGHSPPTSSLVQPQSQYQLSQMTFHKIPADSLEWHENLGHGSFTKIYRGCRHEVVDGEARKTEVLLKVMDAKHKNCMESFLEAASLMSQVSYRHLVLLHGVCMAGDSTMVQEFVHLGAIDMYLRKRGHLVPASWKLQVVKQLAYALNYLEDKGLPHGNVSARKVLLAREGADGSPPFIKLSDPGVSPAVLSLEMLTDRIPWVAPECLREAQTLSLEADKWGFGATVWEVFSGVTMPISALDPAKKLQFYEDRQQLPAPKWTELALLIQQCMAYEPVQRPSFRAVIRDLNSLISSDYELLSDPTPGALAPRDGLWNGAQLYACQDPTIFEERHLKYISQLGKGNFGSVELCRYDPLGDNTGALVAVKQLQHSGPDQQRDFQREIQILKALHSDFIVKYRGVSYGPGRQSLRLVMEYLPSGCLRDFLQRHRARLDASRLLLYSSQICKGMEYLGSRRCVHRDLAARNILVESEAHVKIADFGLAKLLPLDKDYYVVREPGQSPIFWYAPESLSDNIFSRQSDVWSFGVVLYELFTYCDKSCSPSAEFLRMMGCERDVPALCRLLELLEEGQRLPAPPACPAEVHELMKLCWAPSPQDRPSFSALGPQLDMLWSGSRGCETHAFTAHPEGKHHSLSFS

[14] = system: Hepatocyte; assay: Metabolic stability in human hepatocytes measured per 10^6 cells; type: ADME, cell-based
[15] = Volume of distribution at steady state in beagle dog at 5 mg/kg, po and 2.5 mg/kg, iv; type: ADME, organism-based, Canis lupus familiaris; conditions: in vivo, read-out: Vdss
Summary of the method: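 Male Beagle dogs. Oral 5 mg/kg in 0.1% HPMC; intravenous 2.5 mg/kg in HP-β-CD.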

[16] = Volume of distribution at steady state in CD1 mouse at 10 mg/kg, po and 3 mg/kg, iv; type: ADME, organism-based; conditions: in vivo, read-out: Vdss
Summary of the method: (§3)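 Single-dose PK: female CD-1 mice and male Han Wistar rats, 10 mg/kg po in 0.1% HPMC and 3 mg/kg iv in DMA/PEG/saline 40/40/20.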

[17] = Volume of distribution at steady state in Han Wistar rat at 10 mg/kg, po and 3 mg/kg, iv; type: ADME, organism-based; conditions: in vivo, read-out: Vdss
[18] = Clearance in beagle dog at 5 mg/kg, po and […] mg/kg, iv; type: ADME, organism-based, Canis lupus familiaris; conditions: in vivo, 2.5 mg/kg
[19] = Clearance in CD1 mouse at 10 mg/kg, po and 3 mg/kg, iv; type: ADME, organism-based; conditions: in vivo; summary of the method: as §3
[20] = Clearance in Han Wistar rat at 10 mg/kg, po and 3 mg/kg, iv; type: ADME, organism-based; conditions: in vivo; summary of the method: as §3
[21] = AUC in CD1 mouse at 10 mg/kg, po and 3 mg/kg, iv; type: ADME, organism-based; conditions: plasma; summary of the method: as §3
[22] = AUC in Han Wistar rat at 10 mg/kg, po and 3 mg/kg, iv; type: ADME, organism-based; conditions: plasma; summary of the method: as §3
[23] = Oral bioavailability in CD1 mouse at 10 mg/kg; type: ADME, organism-based; conditions: in vivo
Summary of the method: (§4)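 Oral bioavailability in female CD-1 mice and male Han Wistar rats: 10 mg/kg po (0.1% HPMC) versus 3 mg/kg iv (DMA/PEG/saline 40/40/20). %F = (AUCpo × DoseIV)/(AUCIV × Dosepo) × 100.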

[24] = Oral bioavailability in Han Wistar rat at 10 mg/kg; type: ADME, organism-based; conditions: in vivo; summary of the method: as §4
[25] = Growth inhibition of human UKE1 cells harboring JAK2 V617F mutant after 2 days by [3H]-thymidine incorporation assay; type: functional
[26] = system: SET-2; assay: Growth inhibition of human SET2 harboring JAK2 V617F mutant after 24 hrs by Alamar Blue assay; type: functional; conditions: SET-2, 24 h
[27] = biological target: T1, Tyrosine-protein kinase JAK2; assay: Competitive inhibition of JAK2 (unknown origin)
Target sequence in this assay (O60674 whole entry, the tested form may be a part): as the sequence (O60674 whole entry, looked up, the tested form may be a part) above

[28] = Growth inhibition of mouse BA/F3 cells transfected with JAK3 TEL domain after 24 hrs by Alamar Blue assay; type: functional, cell-based; conditions: BaF3, 24 h, read-out: GI50
[29] = Growth inhibition of mouse BA/F3 cells transfected with JAK2 TEL domain after 24 hrs by Alamar Blue assay; type: functional; conditions: BaF3, 24 h
[30] = biological target: T2, Tyrosine-protein kinase JAK3; assay: Inhibition of JAK3 (unknown origin) using biotinylated poly-EY peptide as substrate after 60 mins by HTRF assay
[31] = biological target: T1, Tyrosine-protein kinase JAK2; assay: Inhibition of JAK2 (unknown origin) using biotinylated TYK2 peptide as substrate after 60 mins
Target sequence in this assay (O60674 whole entry, the tested form may be a part): as the sequence (O60674 whole entry, looked up, the tested form may be a part) above

[32] = organism: Homo sapiens; assay: Free drug level in human; type: ADME, organism-based; conditions: in vivo
[33] = Total plasma concentration in nude mouse allografted with mouse Ba/F3 cells expressing JAK2 TEL domain administered as po qd measured at 6 hrs; type: ADME, organism-based, BaF3; summary of the method: as §1
[34] = Total plasma concentration in nude mouse allografted with mouse Ba/F3 cells expressing JAK2 TEL domain administered as po qd measured at 2 hrs; type: ADME, organism-based, BaF3; summary of the method: as §1
[35] = Intrinsic clearance in rat liver microsomes; type: ADME, Microsome; conditions: read-out: CLH
[36] = system: Mus musculus; assay: In vivo inhibition of JAK2 TEL domain (unknown origin) transfected in mouse Ba/F3 cells allografted in nude mouse assessed as inhibition of STAT5 phosphorylation at 10 mg/kg, po qd at 2 hrs relative to vehicle-treated control; type: functional; conditions: BaF3, 2 h; summary of the method: as §2
[37] = organism: Mus musculus; conditions: BaF3, 10 mg/kg
[38] = AUC in beagle dog at 5 mg/kg, po and […] mg/kg, iv; type: ADME, organism-based, Canis lupus familiaris; conditions: plasma
[39] = Oral bioavailability in beagle dog at 5 mg/kg; type: ADME, organism-based, Canis lupus familiaris; conditions: in vivo
Summary of the method: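 Male Beagle dogs received 5 mg/kg po (0.1% HPMC) and 2.5 mg/kg iv (HP-β-CD). %F = (AUCpo × DoseIV)/(AUCIV × Dosepo) × 100.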

Row | SMILES | concentration at 6 h [3] [ng/mL] | concentration at 2 h [4] [ng/mL] | concentration at 2 h [5] [ng/mL] | concentration at 6 h [6] [ng/mL] | fraction unbound at 6 h [9] | inhibition [10] | inhibition in vivo at 10 mg/kg [11] [%] | Stability [14] [µL/min/1e6 cells] | Vd [15] [L/kg] | Vd [16] [L/kg] | Vd [17] [L/kg] | clearance [18] [mL/min/kg] | clearance [19] [mL/min/kg] | clearance [20] [mL/min/kg] | AUC [21] [µM·h] | AUC [22] [µM·h] | GI50 [28] [nM] | GI50 [29] [nM] | pIC50 [30] | pIC50 [31] | also measured
1 | Cc1cc(Nc2nc(N[C@@H](C)c3ncc(F)cc3F)c(F)c(N3CCOCC3)n2)n[nH]1 | 98 | 228 | 376 | 248 | 0.06 | Active | > 80 | 5.2 | 2.5 | 2.9 | 3.1 | 14 | 18 | 12 | 13.3 | 17.7 | 300 | 8 | 8.10 | 8.52 | concentration at 8 h [1]: 55 ng/mL; concentration at 8 h [2]: 123 ng/mL; inhibition in vivo at 5 mg/kg [7]: 50%; inhibition in vivo at 10 mg/kg [8]: 70%; pIC50 [12]: 8.15; pIC50 [13]: 6.43; bioavailability [23]: 64%; bioavailability [24]: 51%; GI50 [25]: 22 nM; GI50 [26]: 14 nM; pKi [27]: 8.85
2 | Cc1cnc(Nc2nc(N[C@@H](C)c3ncc(F)cn3)c(F)c(N3CCOCC3)n2)s1 | – | – | – | – | – | – | – | – | – | – | – | – | – | – | – | – | 2700 | 30 | 4.79 | 7.70 | Drug uptake(free) [32]: 3%; concentration at 6 h [33]: 185 ng/mL; concentration at 2 h [34]: 463 ng/mL; microsomal CLint [35]: 82 µL/min/mg; inhibition in vivo at 10 mg/kg [36]: 50%; inhibition [37]: inactive
3 | Cc1cc(Nc2nc(O[C@@H](C)c3ncc(F)cn3)c(F)c(N3CCOCC3)n2)n[nH]1 | 180 | 325 | 551 | 246 | 0.16 | Active | > 80 | < 2 | 2.4 | 1.4 | 1.6 | 13 | 17 | 11 | 14.7 | 27.5 | 690 | 6 | 7.70 | > 8.52 | AUC [38]: 8.5 µM·h; bioavailability [39]: 56%; bioavailability [23]: 64%; bioavailability [24]: 74%; GI50 [25]: 50 nM; GI50 [26]: 78 nM; pKi [27]: 9.14
